Results as given in PMC9199482 (Surgical Endoscopy, 2022).
Where two headings read alike, the source gives them in different places.

How the values were obtained:
[1] = system: patients with right colon cancer; assay: ICG fluorescence lymphography in robotic right hemicolectomy; assay type: in vivo, human; details: 9 patients
How it was run: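 Right colon cancer patients had robotic right hemicolectomy with complete mesocolic excision, in two arms of 9. One arm received intraoperative submucosal ICG injection, and fluorescence guided the lymphadenectomy. The comparison arm had standard technique without ICG. ICG-related complications were recorded, with histological nodal staging afterwards.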

[2] = system: patients scheduled for laparoscopic cholecystectomy; assay: Near-infrared fluorescence cholangiography at a very low dose of ICG; assay type: in vivo, human; details: n = 44
How it was run: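 Prospective study of patients scheduled for laparoscopic cholecystectomy. Each received 0.25 mg ICG intravenously after anaesthetic induction, then NIR fluorescence cholangiography in endoscope overlay mode. Visualisation of the cystic duct, common bile duct and their junction was recorded before and after Calot's triangle dissection. Also recorded: hepatic hyperluminescence, adverse reactions and surgeon satisfaction on a visual analogue scale.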

[3] = system: patients with symptomatic cholelithiasis or acute cholecystitis; assay: Direct gallbladder ICG injection during laparoscopic cholecystectomy; assay type: in vivo, human; details: 29 patients
How it was run: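 Prospective series of laparoscopic cholecystectomies. ICG was diluted in 10 cc sterile water and injected percutaneously into the gallbladder through a 22G fine needle under direct laparoscopic vision; 2–4 cc was given. Cystic, common bile and common hepatic ducts were recorded as identified or not, first after injection before dissection, then after dissection began.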

[4] = system: patients with colorectal cancer; assay type: in vivo, human
How it was run: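 Prospective observational study of consecutive patients from 4/2019 undergoing robotic colorectal cancer surgery. The day before surgery, endoscopy delivered 3 mg ICG in 6 ml saline into the peritumoral submucosa as four 1.5 ml injections at the cardinal points. Fluorescence guided any extension of standard lymphadenectomy. Fluorescent extraregional nodes were counted per patient and by resection type.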

adrenal vein = assay: Intraoperative ICG angiography in laparoscopic adrenal resection; assay type: in vivo, patients
[5] = system: small bowel of large white pigs; assay type: in vivo, pig; details: five pigs, baseline 0.74
[6] = system: patients undergoing LRYGB; assay: RCT of intraperitoneal local anesthetic in LRYGB with ERABS protocol; assay type: in vivo, human; details: intraperitoneal ropivacaine 0.2% 100 mL; both groups
How it was run: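 Prospective double-blind randomised controlled pilot trial with an a-priori protocol: 120 laparoscopic Roux-en-Y gastric bypass patients under an established ERABS protocol. Patients were randomised to intraperitoneal ropivacaine 0.2% 100 mL or normal saline 100 mL. Adverse events were recorded in both arms.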

[7] = 0.25 mg ICG i.v. after anaesthetic induction
[8] = after ICG injection and before starting the dissection

Compound: CC1(C)C(/C=C/C=C/C=C/C=C2\N(CCCCS(=O)(=O)O)c3ccc4ccccc4c3C2(C)C)=[N+](CCCCS(=O)(=O)[O-])c2ccc3ccccc3c21 [ICG, indocyanine green]
- ICG-related complications [1]: none
- CBD identified by ICG NIRF-C [2, 7]: 100%
- CD identified by ICG NIRF-C [2, 7]: 71%
- CDBDJ identified by ICG NIRF-C [2, 7]: 84%
- bile duct injuries or allergic reactions to ICG ([2]; 0.25 mg ICG i.v.): no bile duct injuries (BDIs) or allergic reactions to ICG
- surgeries with surgeon satisfaction of 4/5 or 5/5 (VAS) ([2]; 0.25 mg ICG i.v.): ~90%
- cases with common bile duct identified [3, 8]: 18 cases
- cases with common hepatic duct identified [3, 8]: 9 cases
- cases with common bile duct identified ([3]; after starting the dissection): 27 cases
- cases with common hepatic duct identified ([3]; after starting the dissection): 14 cases
- cases with cystic duct identified ([3]; after starting the dissection): all cases
- patients with ICG-fluorescent lymphnodes observed ([4]; 3 mg ICG in 6 ml saline, peritumoral submucosal, day before surgery, 86/88): 97,7%
- patients with fluorescent extraregional lymph nodes ([4]; 34 of 88 patients): 38,6%
- ICG-injection related complication ([4]; 88 patients): No ICG-injection related complication occurred
- patients with fluorescent extraregional lymph nodes ([4]; anterior rectal resections): 21/33
- patients with fluorescent extraregional lymph nodes ([4]; left hemicolectomies): 3/20
- mean number of retrieved extraregional fluorescent lymph nodes ([4]; range 1–8): 4
- patients with fluorescent extraregional lymph nodes ([4]; right hemicolectomies): 10/31
- cases in which ICG confirmed the adrenal vein (adrenal vein; laparoscopic right adrenal resection): 2/3
- cases in which ICG helped identify the vessel, after the dissection (adrenal vein; left laparoscopic adrenalectomy): 100%

Compound: NC[C@H](O)c1ccc(O)c(O)c1 [norepinephrine]
- local capillary lactate (LCL) ([5]; first assessment): 0.82 mmol/L
- local capillary lactate (LCL) ([5]; fourth assessment): 0.62 mmol/L
- local capillary lactate (LCL) ([5]; second assessment): 0.64 mmol/L
- local capillary lactate (LCL) ([5]; third assessment): 0.60 mmol/L

Compound: CCCN1CCCC[C@H]1C(=O)Nc1c(C)cccc1C [ropivacaine]
- adverse events [6]: no adverse events
